Results as given in ChEMBL document CHEMBL3393009 (J Med Chem, 2015).
Activity calls are given as the source filed them. No cut-off for these calls is given here.

Assays:
[1] = AUC in non-human primate at 5 mg/kg, po; assay type: ADME, organism-based; parameters: dose 5 mg/kg, route oral; conditions: monkey, plasma
Rattus norvegicus [2] = assay: Drug coverage index, ratio fAUC in Wistar Han rat at 20 mg/kg, po bid for 14 days to IC50 for LRRK2 […] phosphorylation in Wistar Han rat brain at 6 to 60 mg/kg, po bid for 14 days; assay type: ADME, organism-based; conditions: in vivo, 336 h
Summary of the method: (§1)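 Wistar Han rats (200–300 g, 8–11 weeks old) were dosed by oral gavage twice daily for 14 days. Vehicle was 10% propylene glycol/20% PEG400/70% 9.5% methocellulose.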

[3] = Drug coverage index, ratio fCmax in Wistar Han rat at 60 mg/kg, po bid for 14 days to IC50 for LRRK2 S395 phosphorylation in Wistar Han rat brain at 6 to 60 mg/kg, po bid for 14 days; assay type: ADME, organism-based; conditions: in vivo, 336 h; summary of the method: as §1
Rattus norvegicus [4] = assay: Inhibition of LRRK2 […] phosphorylation in Wistar Han rat brain at 6 to 60 mg/kg, po bid for 14 days; assay type: functional; conditions: dose mg/kg 6-60
Mus musculus [5] = assay: Inhibition of LRRK2 […] mutant S1292 phosphorylation in BAC-transgenic mouse at 3 to 100 mg/kg, sc measured after 90 mins post dose; assay type: functional; conditions: dose mg/kg 3-100; route subcutaneous
Summary of the method: (§2)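 Mice given compound subcutaneously in 10% NMP/20% SBECD vehicle: four-month-old C57BL/6J (wild type) or seven-month-old LRRK2 BAC-Tg G2019S. Tissues collected 90 min after dose. pS935, and pS1292 (custom antibody) in transgenic brain, read by Western blot of brain/kidney lysates against vehicle controls. Mean ± SEM.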

[6] = Cytotoxicity against human THLE cells by in-vitro ATP depletion assay; assay type: cell-based
Rattus norvegicus [7] = assay: Toxicity in Wistar Han rat assessed as changes in urinary biomarkers at 6 to 60 mg/kg, po bid for 14 days; assay type: organism-based, Urine; parameters: dose 6-60 mg/kg, route oral; conditions: in vivo, 336 h
Summary of the method: (§3)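 Wistar Han rats (200–300 g, 8–11 weeks) dosed by oral gavage twice daily for 14 days. Vehicle: 10% propylene glycol/20% PEG400/70% methylcellulose solution. RBC parameters, electrolytes, food consumption, body weight, clinical chemistry and urinary biomarkers recorded.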

[8] = Volume of distribution at steady state in non-human primate at 5 mg/kg, po; assay type: ADME, organism-based; parameters: dose 5 mg/kg, route oral; conditions: monkey, in vivo
Rattus norvegicus [9] = assay: fCmax in Wistar Han rat at 6 mg/kg, po bid for 14 days; assay type: ADME, organism-based; parameters: dose 6 mg/kg, route oral; conditions: in vivo, 336 h
Mus musculus [10] = assay: Inhibition of LRRK2 […] mutant […] phosphorylation in BAC-transgenic mouse at 3 to 100 mg/kg, sc measured after 90 mins post dose; assay type: functional; conditions: dose mg/kg 3-100; route subcutaneous; summary of the method: as §2
Rattus norvegicus [11] = assay: fAUC in Wistar Han rat at 60 mg/kg, po bid for 14 days; assay type: ADME, organism-based; parameters: dose 60 mg/kg, route oral; conditions: in vivo, 336 h
Summary of the method: (§4)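 Wistar Han rats dosed orally twice daily in 10% propylene glycol/20% PEG400/methylcellulose vehicle. Unbound plasma exposure measured on days 1 and 11.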

[12] = molecular target: Tyrosine-protein kinase JAK2 (Homo sapiens, UniProt O60674); assay: Inhibition of JAK2 (JH1 domain-catalytic) (unknown origin) at 1 uM
[13] = molecular target: Leucine-rich repeat serine/threonine-protein kinase 2 (Homo sapiens, UniProt Q5S007); assay: Inhibition of LRRK2 in human PBMCs by ActivX KiNativ method
Rattus norvegicus [14] = assay: Toxicity in Wistar Han rat assessed as changes in lung parameters at 6 to 60 mg/kg, po bid for 14 days by H and E staining method; assay type: organism-based; parameters: dose 6-60 mg/kg, route oral; conditions: in vivo, 336 h
Rattus norvegicus [15] = assay: Toxicity in Wistar Han rat assessed as changes in clinical chemistry parameters at 6 to 60 mg/kg, po bid for 14 days; assay type: organism-based; parameters: dose 6-60 mg/kg, route oral; conditions: in vivo, 336 h; summary of the method: as §3
Mus musculus [16] = assay: Inhibition of wild type LRRK2 […] phosphorylation in BAC-transgenic C57BL/6J mouse brain at 3 to 100 mg/kg, sc measured after 90 mins post dose; assay type: functional; conditions: dose mg/kg 3-100; route subcutaneous; summary of the method: as §2
[17] = AUC in dog at 5 mg/kg, po; assay type: ADME, organism-based, Canis lupus familiaris; parameters: dose 5 mg/kg, route oral; conditions: plasma
Rattus norvegicus [18] = assay: fAUC in Wistar Han rat at 6 mg/kg, po bid for 14 days; assay type: ADME, organism-based; parameters: dose 6 mg/kg, route oral; conditions: in vivo, 336 h; summary of the method: as §4
[19] = Tmax in non-human primate at 5 mg/kg, po; assay type: ADME, organism-based; parameters: dose 5 mg/kg, route oral; conditions: monkey, in vivo
[20] = Apparent permeability from apical to basolateral side by cell based assay; assay type: physicochemical; conditions: not told
[21] = Toxicity in Wistar Han rat at 6 to 60 mg/kg, po bid for 14 days; assay type: organism-based; parameters: dose 6-60 mg/kg, route oral; conditions: in vivo
Summary of the method: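 Exploratory 14-day study in Wistar Han rats (200–300 g, 8–11 weeks old at start). Dosing was by oral gavage twice daily in 10% propylene glycol/20% PEG400/70% 9.5% methocellulose. Unbound plasma exposure was measured on days 1 and 11. Endpoints were RBC parameters, electrolytes, food consumption, body weight, clinical chemistry, urinary renal biomarkers and kidney appearance.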

[22] = AUC in rat at 5 mg/kg, po; assay type: ADME, organism-based; parameters: dose 5 mg/kg, route oral; conditions: plasma
[23] = Half life in dog at 5 mg/kg, po; assay type: ADME, organism-based, Canis lupus familiaris; parameters: dose 5 mg/kg, route oral; conditions: in vivo
[24] = Oral bioavailability in dog at 5 mg/kg; assay type: ADME, organism-based, Canis lupus familiaris; conditions: in vivo
[25] = Half life in rat at 5 mg/kg, po; assay type: ADME, organism-based; parameters: dose 5 mg/kg, route oral; conditions: in vivo
Rattus norvegicus [26] = assay: Drug coverage index, ratio fAUC in Wistar Han rat at 60 mg/kg, po bid for 14 days to IC50 for LRRK2 […] phosphorylation in Wistar Han rat brain at 6 to 60 mg/kg, po bid for 14 days; assay type: ADME, organism-based; conditions: in vivo, 336 h; summary of the method: as §1
[27] = molecular target: Tyrosine-protein kinase JAK1 (Homo sapiens, UniProt P23458); assay: Inhibition of JAK1 (JH1 domain-catalytic) (unknown origin) at 1 uM
[28] = Cmax in non-human primate at 5 mg/kg, po; assay type: ADME, organism-based; parameters: dose 5 mg/kg, route oral; conditions: monkey, in vivo
[29] = Drug coverage index, ratio fCmax in Wistar Han rat at 6 mg/kg, po bid for 14 days to IC50 for LRRK2 […] phosphorylation in Wistar Han rat brain at 6 to 60 mg/kg, po bid for 14 days; assay type: ADME, organism-based; conditions: in vivo, 336 h; summary of the method: as §1
Rattus norvegicus [30] = assay: Toxicity in Wistar Han rat assessed as changes in electrolytes levels at 6 to 60 mg/kg, po bid for 14 days; assay type: organism-based; parameters: dose 6-60 mg/kg, route oral; conditions: in vivo, 336 h; summary of the method: as §3
Rattus norvegicus [31] = assay: Toxicity in Wistar Han rat assessed as changes in RBC parameters at 6 to 60 mg/kg, po bid for 14 days; assay type: organism-based; parameters: dose 6-60 mg/kg, route oral; conditions: in vivo, 336 h; summary of the method: as §3
Rattus norvegicus [32] = assay: Toxicity in Wistar Han rat assessed as changes in body weight at 6 to 60 mg/kg, po bid for 14 days; assay type: organism-based; parameters: dose 6-60 mg/kg, route oral; conditions: in vivo, 336 h; summary of the method: as §3
[33] = Clearance in rat liver microsomes; assay type: ADME; conditions: read-out: CLH
[34] = Drug coverage index, ratio of average concentration ( 0 to 24 hrs) in Wistar Han rat at 6 to 60 mg/kg, po bid for 14 days to IC50 for LRRK2 […] phosphorylation in Wistar Han rat brain at 6 to 60 mg/kg, po bid for 14 days; assay type: ADME, organism-based; conditions: in vivo; summary of the method: as §1
Mus musculus [35] = assay: Inhibition of wild type LRRK2 […] phosphorylation in BAC-transgenic C57BL/6J mouse kidney at 3 to 100 mg/kg, sc measured after 90 mins post dose; assay type: functional; conditions: dose mg/kg 3-100; route subcutaneous; summary of the method: as §2

Chain of Tyrosine-protein kinase JAK2 (O60674 whole entry, the tested form may be a part): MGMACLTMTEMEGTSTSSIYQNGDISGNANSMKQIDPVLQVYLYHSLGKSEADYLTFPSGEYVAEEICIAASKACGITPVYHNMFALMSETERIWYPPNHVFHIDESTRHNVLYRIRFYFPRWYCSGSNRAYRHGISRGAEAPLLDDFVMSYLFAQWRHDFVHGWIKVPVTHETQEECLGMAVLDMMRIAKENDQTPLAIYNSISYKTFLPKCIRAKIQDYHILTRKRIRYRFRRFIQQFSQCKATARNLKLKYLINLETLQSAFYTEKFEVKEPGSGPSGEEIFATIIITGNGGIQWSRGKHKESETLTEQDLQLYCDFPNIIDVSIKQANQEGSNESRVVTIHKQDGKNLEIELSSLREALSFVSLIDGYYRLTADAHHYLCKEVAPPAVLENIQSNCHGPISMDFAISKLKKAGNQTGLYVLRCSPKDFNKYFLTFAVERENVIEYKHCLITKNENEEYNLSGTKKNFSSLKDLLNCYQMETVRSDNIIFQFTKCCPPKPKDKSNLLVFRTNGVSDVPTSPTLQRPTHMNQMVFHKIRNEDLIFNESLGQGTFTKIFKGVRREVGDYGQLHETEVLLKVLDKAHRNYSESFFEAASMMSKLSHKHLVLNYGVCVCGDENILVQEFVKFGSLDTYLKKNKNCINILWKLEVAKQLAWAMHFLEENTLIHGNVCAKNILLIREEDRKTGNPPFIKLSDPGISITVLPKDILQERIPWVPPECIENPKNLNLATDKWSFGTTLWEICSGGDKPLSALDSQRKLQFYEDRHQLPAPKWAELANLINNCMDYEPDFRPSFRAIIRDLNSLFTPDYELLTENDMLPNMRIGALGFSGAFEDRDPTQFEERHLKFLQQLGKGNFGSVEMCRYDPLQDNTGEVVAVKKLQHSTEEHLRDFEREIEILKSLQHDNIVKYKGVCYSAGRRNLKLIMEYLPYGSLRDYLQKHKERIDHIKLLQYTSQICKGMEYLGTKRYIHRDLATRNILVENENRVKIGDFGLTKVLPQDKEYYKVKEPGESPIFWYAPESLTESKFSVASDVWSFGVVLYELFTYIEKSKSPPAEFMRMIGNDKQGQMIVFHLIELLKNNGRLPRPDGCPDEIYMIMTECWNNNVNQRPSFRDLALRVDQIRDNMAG
Chain of Leucine-rich repeat serine/threonine-protein kinase 2 (Q5S007 whole entry): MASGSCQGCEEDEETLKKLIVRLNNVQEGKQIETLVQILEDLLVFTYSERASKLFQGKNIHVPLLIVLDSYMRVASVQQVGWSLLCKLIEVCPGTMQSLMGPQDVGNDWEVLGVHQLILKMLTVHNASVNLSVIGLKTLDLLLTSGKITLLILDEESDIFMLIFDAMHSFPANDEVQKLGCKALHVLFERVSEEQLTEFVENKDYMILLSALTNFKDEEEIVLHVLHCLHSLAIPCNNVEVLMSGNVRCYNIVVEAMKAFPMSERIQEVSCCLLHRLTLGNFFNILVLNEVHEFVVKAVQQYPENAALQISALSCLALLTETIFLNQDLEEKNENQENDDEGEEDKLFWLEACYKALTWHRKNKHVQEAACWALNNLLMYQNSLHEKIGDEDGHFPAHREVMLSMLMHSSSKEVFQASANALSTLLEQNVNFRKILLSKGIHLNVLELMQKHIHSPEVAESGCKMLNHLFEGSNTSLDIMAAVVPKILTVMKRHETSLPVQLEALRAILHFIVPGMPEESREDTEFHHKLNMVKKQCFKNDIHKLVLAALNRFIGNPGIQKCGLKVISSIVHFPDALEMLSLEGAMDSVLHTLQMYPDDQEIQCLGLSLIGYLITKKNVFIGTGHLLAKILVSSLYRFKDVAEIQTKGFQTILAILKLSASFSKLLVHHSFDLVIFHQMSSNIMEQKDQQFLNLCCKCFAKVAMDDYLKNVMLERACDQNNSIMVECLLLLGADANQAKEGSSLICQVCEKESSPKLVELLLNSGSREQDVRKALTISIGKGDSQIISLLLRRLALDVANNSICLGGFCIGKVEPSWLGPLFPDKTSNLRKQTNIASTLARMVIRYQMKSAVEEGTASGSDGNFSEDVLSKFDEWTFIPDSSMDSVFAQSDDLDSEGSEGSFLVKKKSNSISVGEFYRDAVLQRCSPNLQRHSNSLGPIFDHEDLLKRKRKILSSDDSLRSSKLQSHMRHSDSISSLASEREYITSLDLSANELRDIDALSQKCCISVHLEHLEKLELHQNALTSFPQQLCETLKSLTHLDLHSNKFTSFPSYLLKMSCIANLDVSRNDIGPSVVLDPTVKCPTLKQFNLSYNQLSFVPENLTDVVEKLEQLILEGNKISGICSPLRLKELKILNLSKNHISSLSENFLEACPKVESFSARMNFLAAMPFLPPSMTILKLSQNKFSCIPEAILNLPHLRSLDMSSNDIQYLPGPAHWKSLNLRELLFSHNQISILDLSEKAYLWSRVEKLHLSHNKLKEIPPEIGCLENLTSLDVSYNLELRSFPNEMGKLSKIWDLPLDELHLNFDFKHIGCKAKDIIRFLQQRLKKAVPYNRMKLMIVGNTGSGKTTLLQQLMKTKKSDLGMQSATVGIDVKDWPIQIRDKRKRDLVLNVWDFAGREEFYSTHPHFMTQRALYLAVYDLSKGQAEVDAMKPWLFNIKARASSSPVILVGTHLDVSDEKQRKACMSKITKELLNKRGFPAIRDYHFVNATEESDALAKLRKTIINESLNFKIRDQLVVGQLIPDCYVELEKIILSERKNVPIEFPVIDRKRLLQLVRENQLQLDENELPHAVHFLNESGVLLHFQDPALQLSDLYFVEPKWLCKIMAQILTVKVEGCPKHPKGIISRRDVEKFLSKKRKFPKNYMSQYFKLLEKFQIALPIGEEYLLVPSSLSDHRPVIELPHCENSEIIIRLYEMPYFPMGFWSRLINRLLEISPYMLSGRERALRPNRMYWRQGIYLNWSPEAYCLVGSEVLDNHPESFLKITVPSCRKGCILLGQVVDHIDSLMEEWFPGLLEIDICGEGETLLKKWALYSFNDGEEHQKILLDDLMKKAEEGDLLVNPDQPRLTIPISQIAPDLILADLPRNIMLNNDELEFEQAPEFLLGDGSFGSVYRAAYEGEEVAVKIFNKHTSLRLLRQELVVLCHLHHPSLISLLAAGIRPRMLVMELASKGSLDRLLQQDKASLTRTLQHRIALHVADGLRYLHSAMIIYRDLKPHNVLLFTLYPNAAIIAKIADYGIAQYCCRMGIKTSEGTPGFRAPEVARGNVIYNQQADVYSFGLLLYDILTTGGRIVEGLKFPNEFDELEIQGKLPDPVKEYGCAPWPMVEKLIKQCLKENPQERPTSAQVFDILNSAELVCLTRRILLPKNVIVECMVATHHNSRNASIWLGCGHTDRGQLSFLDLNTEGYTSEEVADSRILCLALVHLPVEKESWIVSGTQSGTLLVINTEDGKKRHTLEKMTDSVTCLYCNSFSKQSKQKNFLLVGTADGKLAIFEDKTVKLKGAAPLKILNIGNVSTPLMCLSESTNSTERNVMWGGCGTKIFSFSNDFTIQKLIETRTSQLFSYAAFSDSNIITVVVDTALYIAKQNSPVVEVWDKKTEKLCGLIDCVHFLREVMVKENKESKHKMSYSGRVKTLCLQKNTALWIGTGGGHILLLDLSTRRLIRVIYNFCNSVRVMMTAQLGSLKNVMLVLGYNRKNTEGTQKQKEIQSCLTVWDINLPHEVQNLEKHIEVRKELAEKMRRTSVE
Chain of Tyrosine-protein kinase JAK1 (P23458 whole entry, the tested form may be a part): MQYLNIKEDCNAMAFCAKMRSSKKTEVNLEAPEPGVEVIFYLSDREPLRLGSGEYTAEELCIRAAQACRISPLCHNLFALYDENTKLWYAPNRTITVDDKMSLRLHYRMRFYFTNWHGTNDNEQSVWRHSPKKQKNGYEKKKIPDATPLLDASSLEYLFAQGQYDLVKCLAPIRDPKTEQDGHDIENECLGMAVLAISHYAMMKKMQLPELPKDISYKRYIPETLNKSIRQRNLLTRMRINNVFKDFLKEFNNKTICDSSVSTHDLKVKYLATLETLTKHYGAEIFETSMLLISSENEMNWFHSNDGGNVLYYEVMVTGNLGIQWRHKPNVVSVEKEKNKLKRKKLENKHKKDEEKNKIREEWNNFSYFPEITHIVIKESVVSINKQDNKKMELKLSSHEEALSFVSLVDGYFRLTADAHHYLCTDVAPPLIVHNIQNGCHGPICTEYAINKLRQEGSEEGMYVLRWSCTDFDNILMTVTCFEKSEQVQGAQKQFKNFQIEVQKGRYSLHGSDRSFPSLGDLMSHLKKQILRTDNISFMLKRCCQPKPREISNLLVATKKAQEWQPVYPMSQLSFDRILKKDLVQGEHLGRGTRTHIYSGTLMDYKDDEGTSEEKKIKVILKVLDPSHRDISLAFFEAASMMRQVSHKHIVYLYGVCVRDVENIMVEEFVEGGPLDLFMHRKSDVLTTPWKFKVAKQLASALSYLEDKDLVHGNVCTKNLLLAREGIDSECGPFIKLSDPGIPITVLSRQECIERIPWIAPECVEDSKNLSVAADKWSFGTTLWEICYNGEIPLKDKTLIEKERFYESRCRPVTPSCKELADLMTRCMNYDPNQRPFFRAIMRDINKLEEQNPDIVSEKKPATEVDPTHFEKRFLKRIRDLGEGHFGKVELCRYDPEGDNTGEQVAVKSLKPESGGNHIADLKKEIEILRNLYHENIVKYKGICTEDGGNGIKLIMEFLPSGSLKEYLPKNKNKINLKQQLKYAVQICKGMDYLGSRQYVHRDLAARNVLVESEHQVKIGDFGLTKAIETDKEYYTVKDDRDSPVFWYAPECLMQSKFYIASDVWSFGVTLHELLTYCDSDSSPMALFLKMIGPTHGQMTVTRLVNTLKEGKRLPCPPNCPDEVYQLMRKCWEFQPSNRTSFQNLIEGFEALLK

For `N#Cc1cccc(-c2c[nH]c3ncnc(N4CCOCC4)c23)c1`, the AUC [1] was 78 ng·h/mL, the Ratio (Rattus norvegicus [2]) was 12 and the Ratio [3] was 70. The fIC50 (Rattus norvegicus [4]) was 15 nM, the fIC50 (Mus musculus [5]) was 21 nM and the IC50 [6] was greater than 223000 nM. For the same compound, the Activity (Rattus norvegicus [7]) was “Non-toxic”, the Vdss [8] was 1.06 L/kg and the fCmax (Rattus norvegicus [9]) was 86 nM. The fIC50 (Mus musculus [10]) was 103 nM, the fAUC (Rattus norvegicus [11]) was 11.17 µM·h and the inhibition [12] was “inactive”. The IC50 [13] was 15 nM, the Activity (Rattus norvegicus [14]) was “Non-toxic” and the Activity (Rattus norvegicus [15]) was “Non-toxic”. It also gave a fIC50 (Mus musculus [16]) of 8 nM, an AUC [17] of 10 ng·h/mL and a fAUC (Rattus norvegicus [18]) of 0.843 µM·h. It also gave a Tmax [19] of 2 h, a Papp A→B [20] of 27 ×10⁻⁶ cm/s and an MTD at 336 h [21] greater than 60 mg/kg/day. For the same compound, the AUC [22] was 629 ng·h/mL, the half-life [23] was 0.78 h and the bioavailability [24] was 0.6%. The half-life [25] was 6.22 h, the Ratio (Rattus norvegicus [26]) was 31 and the inhibition [27] was “inactive”. The Cmax [28] was 25 ng/mL, the Ratio [29] was 6 and the Activity (Rattus norvegicus [30]) was “Non-toxic”. For the same compound, the Activity (Rattus norvegicus [31]) was “Non-toxic”, the Activity (Rattus norvegicus [32]) was “Non-toxic” and the CLint scaled [33] was 131 mL/min/kg. For the same compound, the Ratio [34] was 31 and the fIC50 (Mus musculus [35]) was 11 nM.
